pIC50: −log10 of the molar value.
Columns and labels:
[1] = molecular target: T1, ATP-dependent translocase ABCB1 (Homo sapiens, UniProt P08183); assay: Inhibition of P-gp mediated efflux in adriamycin-resistant human HepG2 cells assessed as intracellular rhodamine-123 accumulation at 0.125 to 10 uM incubated in dark condition for 90 mins by flow cytometry; type: cell-based
In short: (§1)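 HepG2/ADR cells seeded at 5 × 10^5/well and given compound plus 10 μM Rho123 in the dark at 37 °C for 90 min. Cells washed twice in ice-cold PBS, resuspended in PBS, read by flow cytometry in FL1 (Em 525 nm). Fold of control = (treated fluorescence − background)/(Rho123-only fluorescence − background).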

[2] = molecular target: T1, ATP-dependent translocase ABCB1; assay: Inhibition of P-gp mediated efflux in adriamycin-resistant human HepG2 cells assessed as intracellular rhodamine-123 accumulation at 0.125 uM incubated in dark condition for 90 mins by flow cytometry relative to control; type: cell-based; in short: as §1
[3] = molecular target: T1, ATP-dependent translocase ABCB1; assay: Inhibition of P-gp mediated efflux in adriamycin-resistant human HepG2 cells assessed as intracellular rhodamine-123 accumulation at 1 uM incubated in dark condition for 90 mins by flow cytometry; type: cell-based; in short: as §1
[4] = molecular target: T1, ATP-dependent translocase ABCB1; assay: Inhibition of P-gp mediated efflux in adriamycin-resistant human HepG2 cells assessed as intracellular rhodamine-123 accumulation at 2 uM incubated in dark condition for 90 mins by flow cytometry relative to control; type: cell-based; in short: as §1
NCI/ADR-RES = assay: Intrinsic cytotoxicity against human MCF7/ADR cells assessed as inhibition of cell proliferation after 48 hrs by MTT assay; type: cell-based
In short: (§2)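 Seeded at 5 × 10^3 cells/well with graded compound levels, DMSO as negative control, 48 h. MTT added for 4 h, formazan dissolved in DMSO, OD read at 570 nm (reference 630 nm). IC50 by nonlinear regression; triplicate samples.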

HepG2 = assay: Cytotoxicity against adriamycin-resistant human HepG2 cells assessed as inhibition of cell proliferation after 48 hrs by MTT assay; type: functional, cell-based; details: HepG2, 48 h; in short: as §2
[5] = molecular target: T1, ATP-dependent translocase ABCB1; assay: Inhibition of P-gp mediated efflux in adriamycin-resistant human HepG2 cells assessed as intracellular rhodamine-123 accumulation at 10 uM incubated in dark condition for 90 mins by flow cytometry relative to control; type: cell-based; in short: as §1
[6] = Cytotoxicity against HLF cells assessed as inhibition of cell proliferation after 48 hrs by MTT assay; type: cell-based; details: Homo sapiens; in short: as §2
[7] = Half life in Sprague-Dawley rat liver microsomes at 100 uM by HPLC-UV analysis; type: ADME, Microsome
[8] = Metabolic stability in Sprague-Dawley rat liver microsomes assessed as rate constant at 100 uM by HPLC-UV analysis; type: ADME, Microsome
In short: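 Rat liver microsomes at 1 mg protein/mL final, compound at 100 μM final (from a 10 mM CH3CN stock), in 100 mM PBS with 3.0 mM MgCl2 and 1.0 mM NADPH, pH 7.4, 37 °C. Sampled at 0 to 180 min and stopped with ice-cold CH3CN. Control run without NADPH. Centrifuged supernatants analysed by HPLC-UV; three independent experiments in triplicate.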

T1 sequence (P08183 whole entry): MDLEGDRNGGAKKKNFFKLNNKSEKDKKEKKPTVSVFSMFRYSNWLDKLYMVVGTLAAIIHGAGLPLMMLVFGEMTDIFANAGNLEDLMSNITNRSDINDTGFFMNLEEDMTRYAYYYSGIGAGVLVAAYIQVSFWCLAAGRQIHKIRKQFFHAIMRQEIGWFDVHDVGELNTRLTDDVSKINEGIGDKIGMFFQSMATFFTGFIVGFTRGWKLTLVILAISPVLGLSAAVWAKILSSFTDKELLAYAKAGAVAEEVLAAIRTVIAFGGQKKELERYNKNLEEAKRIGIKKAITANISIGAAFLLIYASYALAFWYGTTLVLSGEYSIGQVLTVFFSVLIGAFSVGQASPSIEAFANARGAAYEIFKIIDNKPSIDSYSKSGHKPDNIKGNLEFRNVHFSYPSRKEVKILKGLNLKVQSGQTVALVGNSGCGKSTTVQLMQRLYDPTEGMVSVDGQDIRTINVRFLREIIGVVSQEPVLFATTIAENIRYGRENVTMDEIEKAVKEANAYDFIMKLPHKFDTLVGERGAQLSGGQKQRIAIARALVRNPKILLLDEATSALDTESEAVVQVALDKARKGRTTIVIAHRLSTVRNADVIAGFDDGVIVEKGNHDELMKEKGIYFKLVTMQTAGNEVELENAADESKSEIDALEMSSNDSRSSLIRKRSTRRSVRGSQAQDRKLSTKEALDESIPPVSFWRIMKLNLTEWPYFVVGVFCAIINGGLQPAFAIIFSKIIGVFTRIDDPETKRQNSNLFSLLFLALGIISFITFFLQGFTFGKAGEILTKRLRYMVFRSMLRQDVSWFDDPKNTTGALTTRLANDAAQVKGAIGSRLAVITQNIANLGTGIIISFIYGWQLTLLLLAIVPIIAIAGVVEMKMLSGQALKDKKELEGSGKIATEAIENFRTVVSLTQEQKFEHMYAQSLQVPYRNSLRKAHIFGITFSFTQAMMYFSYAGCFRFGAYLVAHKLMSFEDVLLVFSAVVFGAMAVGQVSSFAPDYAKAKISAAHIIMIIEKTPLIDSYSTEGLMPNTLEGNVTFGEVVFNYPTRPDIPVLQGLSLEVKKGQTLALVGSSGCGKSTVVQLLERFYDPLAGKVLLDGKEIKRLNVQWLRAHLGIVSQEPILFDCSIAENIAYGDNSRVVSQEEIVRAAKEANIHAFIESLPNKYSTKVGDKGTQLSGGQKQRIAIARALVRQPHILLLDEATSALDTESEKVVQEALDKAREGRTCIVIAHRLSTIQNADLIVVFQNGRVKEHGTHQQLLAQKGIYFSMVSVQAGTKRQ

| Structure (SMILES) | pIC50 (NCI/ADR-RES) | pIC50 (HepG2) | INH [5] | other results |
| --- | --- | --- | --- | --- |
| CC(=O)O[C@@H]1CC(=O)/C(C)=C/[C@H]2C=C(C)C(=O)[C@]2(OC(C)=O)[C@H](O)[C@](C)(O)/C=C/C1(C)C | – | – | – | INH [1]: Not Active |
| CC(=O)O/C1=C(\C)[C@@H](O)[C@H]2[C@@H](OC(=O)c3ccccc3)[C@@H](C)[C@H](OC(=O)c3ccccc3)[C@]2(OC(C)=O)[C@H](OC(C)=O)/C(C)=C/CC(C)(C)[C@H](OC(C)=O)[C@H]1OC(C)=O | < 3.82 | < 3.82 | Active | FC [2]: 1.37; INH [3]: Active; FC [4]: 2.78 |
| CC(=O)O[C@@H]1C[C@@H](OC(=O)c2ccccc2)/C(C)=C/[C@H]2[C@@H](OC(=O)c3ccccc3)[C@@H](C)[C@H](O)[C@]2(OC(C)=O)[C@H](OC(C)=O)[C@](C)(O)/C=C/C1(C)C | – | – | Active | – |
| CC(=O)O[C@@H]1C[C@@H](OC(=O)c2ccccc2)/C(C)=C/[C@H]2[C@@H](OC(=O)c3ccccc3)[C@@H](C)[C@H](O)[C@]2(OC(C)=O)[C@H](O)[C@](C)(O)/C=C/C1(C)C | < 3.82 | < 3.82 | Active | FC [2]: 1.32; INH [3]: Active; FC [4]: 2.8 |
| C/C1=C\[C@H]2[C@@H](OC(=O)c3ccccc3)[C@@H](C)[C@H](O)[C@]2(O)[C@H](O)[C@](C)(O)/C=C/C(C)(C)[C@H](O)C[C@H]1OC(=O)c1ccccc1 | – | – | – | INH [1]: Not Active |
| CC(=O)O[C@@H]1C[C@@H](OC(C)=O)C(C)(C)/C=C/[C@@](C)(O)[C@@H](O)[C@@]2(OC(C)=O)[C@@H](O)[C@H](C)[C@H](OC(=O)c3ccccc3)[C@@H]2/C=C/1C | – | – | Active | – |
| CC(=O)O[C@@H]1C[C@@H](OC(=O)c2ccccc2)/C(C)=C/[C@H]2[C@@H](OC(=O)c3ccccc3)[C@@H](C)[C@H](OC(C)=O)[C@]2(OC(C)=O)C(=O)[C@](C)(O)/C=C/C1(C)C | < 3.82 | < 3.82 | Active | pIC50 [6]: < 4.00 |
| C/C1=C\[C@H]2[C@@H](OC(=O)c3ccccc3)[C@@H](C)[C@H](O)[C@]2(O)[C@H](O)[C@](C)(O)/C=C/C(C)(C)[C@H](O)C[C@H]1O | – | – | – | INH [1]: Not Active |
| CC(=O)O[C@@H]1C[C@@H](O)/C(C)=C/[C@H]2[C@@H](OC(=O)c3ccccc3)[C@@H](C)[C@H](O)[C@]2(OC(C)=O)[C@H](OC(=O)c2ccccc2)[C@](C)(O)/C=C/C1(C)C | – | – | Active | – |
| COc1cc2c(cc1OC)CN(CCc1ccc(NC(=O)c3cc(OC)c(OC)cc3NC(=O)c3cnc4ccccc4c3)cc1)CC2 | 4.88 | 4.43 | Active | FC [2]: 1.04; INH [3]: Not Active; half-life at 100 µM [7]: 3.5 h; k el at 100 µM [8]: 5.5e-05 s⁻¹; FC [4]: 2.97; pIC50 [6]: 4.78 |
| C[C@]12CC[C@H]3[C@@H](CCC4=CC(=O)CC[C@@]43C)[C@@H]1CC[C@@H]2O [TESTOSTERONE] | – | – | – | k el at 100 µM [8]: 0.00444 s⁻¹ |
| CC(=O)O/C1=C(\C)[C@H]2O[C@@](C)([C@@H](OC(C)=O)CC(C)(C)[C@H](OC(C)=O)[C@H]1OC(C)=O)[C@@H](OC(C)=O)[C@]1(OC(C)=O)[C@@H]2[C@@H](OC(=O)c2ccccc2)[C@@H](C)[C@@H]1OC(C)=O | < 3.82 | < 3.82 | – | FC [2]: 1.81; INH [3]: Active; FC [4]: 3.07 |
| CC(=O)O/C1=C(\C)[C@@H](O)[C@H]2[C@@H](OC(=O)c3ccccc3)[C@@H](C)[C@H](OC(C)=O)[C@]2(OC(C)=O)[C@H](OC(C)=O)/C(C)=C/CC(C)(C)[C@H](OC(C)=O)[C@H]1OC(C)=O | – | – | Active | – |
| CC(=O)O[C@@H]1[C@@H](OC(C)=O)C(C)(C)C/C=C(\C)[C@@H](OC(C)=O)[C@]2(OC(C)=O)[C@@H](/C=C(\C)[C@@H]1OC(C)=O)[C@@H](OC(=O)c1ccccc1)[C@@H](C)[C@@H]2OC(C)=O | – | – | Active | – |
| CC(=O)O[C@@H]1C[C@@H](OC(=O)c2ccccc2)/C(C)=C/[C@H]2[C@@H](OC(=O)c3ccccc3)[C@@H](C)[C@H](OC(=O)c3ccc(Br)cc3)[C@]2(OC(C)=O)[C@H](O)[C@](C)(O)/C=C/C1(C)C | < 3.82 | 4.09 | Active | – |
| CC(=O)O[C@@H]1C[C@@H](OC(=O)c2ccccc2)/C(C)=C/[C@H]2[C@@H](OC(=O)c3ccccc3)[C@@H](C)[C@H](OC(=O)c3ccccc3)[C@]2(OC(C)=O)[C@H](O)[C@](C)(O)/C=C/C1(C)C | 4.19 | < 3.82 | Active | INH [3]: Active |

| Structure (SMILES) | pIC50 (NCI/ADR-RES) | pIC50 (HepG2) | INH [5] | other results |
| --- | --- | --- | --- | --- |
| CC(=O)O[C@@H]1[C@@H](OC(C)=O)C(=O)/C(C)=C/C2=C[C@@H](C)[C@H](OC(C)=O)[C@]2(OC(C)=O)[C@H](OC(C)=O)/C(C)=C/CC1(C)C | – | – | – | INH [1]: Not Active |
| CC(=O)O[C@@H]1[C@@H](O)C(=O)/C(C)=C/C2=C[C@@H](C)[C@H](OC(C)=O)[C@]2(OC(C)=O)[C@H](OC(C)=O)/C(C)=C/CC1(C)C | – | – | – | INH [1]: Not Active |
| CC(=O)O[C@@H]1C[C@@H](OC(=O)c2ccccc2)/C(C)=C/[C@H]2[C@@H](OC(=O)c3ccccc3)[C@@H](C)[C@H](OC(=O)c3ccco3)[C@]2(OC(C)=O)[C@H](O)[C@](C)(O)/C=C/C1(C)C | < 3.82 | < 3.82 | Active | – |
| CC(=O)O/C1=C(\C)[C@@H](O)[C@H]2[C@@H](OC(=O)c3ccccc3)[C@@H](C)[C@H](O)[C@]2(O)[C@H](O)/C(C)=C/CC(C)(C)[C@H](OC(C)=O)[C@H]1OC(C)=O | – | – | – | INH [1]: Not Active |
| CC(=O)O[C@@H]1[C@@H](OC(C)=O)C(=O)/C(C)=C/[C@H]2[C@@H](OC(=O)c3ccccc3)[C@@H](C)[C@H](OC(C)=O)[C@]2(OC(C)=O)[C@H](OC(C)=O)/C(C)=C/CC1(C)C | – | – | Active | – |
| CC(=O)O/C1=C(\C)C(=O)[C@H]2[C@@H](OC(=O)c3ccccc3)[C@@H](C)[C@H](OC(C)=O)[C@]2(OC(C)=O)[C@H](OC(C)=O)/C(C)=C/CC(C)(C)[C@H](OC(C)=O)[C@H]1OC(C)=O | – | – | Active | INH [3]: Active |
| CC(=O)O[C@@H]1C[C@@H](O)/C(C)=C/[C@H]2[C@@H](OC(=O)c3ccccc3)[C@@H](C)[C@H](O)[C@]2(OC(C)=O)[C@H](O)[C@](C)(O)/C=C/C1(C)C | – | – | – | INH [1]: Not Active |
| CC(=O)O[C@@H]1C[C@@H](OC(=O)c2ccccc2)/C(C)=C/[C@H]2[C@@H](OC(=O)c3ccccc3)[C@@H](C)[C@H](OC(C)=O)[C@]2(OC(C)=O)[C@H](O)[C@](C)(O)/C=C/C1(C)C | < 3.82 | 4.03 | Active | – |
| CC(=O)O[C@@H]1C[C@@H](OC(=O)c2ccccc2)/C(C)=C/[C@H]2[C@@H](OC(=O)c3ccccc3)[C@@H](C)[C@H](OC(=O)c3cccs3)[C@]2(OC(C)=O)[C@H](O)[C@](C)(O)/C=C/C1(C)C | < 3.82 | < 3.82 | Active | – |
| CC(=O)O/C1=C(\C)[C@H]2O[C@](C)([C@@H](OC(C)=O)[C@]3(OC(C)=O)[C@@H]2[C@@H](OC(=O)c2ccccc2)[C@@H](C)[C@@H]3OC(C)=O)[C@H]2O[C@@H]2C(C)(C)[C@H](OC(C)=O)[C@H]1OC(C)=O | 4.25 | 3.89 | – | INH [3]: Active; FC [5]: 3.65 |
| C/C1=C\[C@H]2[C@@H](O)[C@@H](C)[C@H](O)[C@]2(O)[C@H](O)[C@](C)(O)/C=C/C(C)(C)[C@H](O)C[C@H]1O | – | – | – | INH [1]: Not Active |
| CC(=O)O[C@@H]1C[C@@H](OC(=O)c2ccccc2)/C(C)=C/[C@H]2[C@@H](OC(=O)c3ccccc3)[C@@H](C)[C@H](OS(=O)(=O)c3ccc(C)cc3)[C@]2(OC(C)=O)[C@H](O)[C@](C)(O)/C=C/C1(C)C | < 3.82 | < 3.82 | Active | pIC50 [6]: < 4.00 |
| CC(=O)O[C@@H]1C[C@@H](OC(=O)c2ccccc2)/C(C)=C/[C@H]2[C@@H](OC(=O)c3ccccc3)[C@@H](C)[C@H](O)[C@]2(O)[C@H](O)[C@](C)(O)/C=C/C1(C)C | – | – | Active | – |
| CC(=O)O[C@@H]1[C@@H](O)C(=O)/C(C)=C/C2=C[C@@H](C)[C@H](O)[C@]2(OC(C)=O)[C@H](O)/C(C)=C/CC1(C)C | – | – | – | INH [1]: Not Active |
| COc1ccc(CCN(C)CCCC(C#N)(c2ccc(OC)c(OC)c2)C(C)C)cc1OC (stereo not given) | – | – | – | k el at 100 µM [8]: 0.000392 s⁻¹ |
| CC(=O)O[C@@H]1[C@@H](OC(C)=O)C(=O)/C(C)=C/[C@H]2[C@@H](OC(=O)c3ccccc3)[C@@H](C)[C@H](OC(C)=O)[C@]2(OC(C)=O)[C@H](OC(C)=O)[C@]2(C)O[C@H]2CC1(C)C | – | – | Active | – |
